Source: PubChem BioAssay
SR-BI HDL uptake: mouse SR-BI HDL lipid transfer inhibition. Q61009. ldlA[mSR-BI] CHO cells, DiI-HDL uptake fluorescence, 3 h. inhibition, % at 12.5 µM. actives 0.96% (n = 320,000);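 active means mean replicate inhibition of at least 70% and a set share of replicates each scoring 70 or more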;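 further: 0% = median of neutral control wells and 100% = median of positive control wells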
Target sequence (Q61009 whole entry, looked up): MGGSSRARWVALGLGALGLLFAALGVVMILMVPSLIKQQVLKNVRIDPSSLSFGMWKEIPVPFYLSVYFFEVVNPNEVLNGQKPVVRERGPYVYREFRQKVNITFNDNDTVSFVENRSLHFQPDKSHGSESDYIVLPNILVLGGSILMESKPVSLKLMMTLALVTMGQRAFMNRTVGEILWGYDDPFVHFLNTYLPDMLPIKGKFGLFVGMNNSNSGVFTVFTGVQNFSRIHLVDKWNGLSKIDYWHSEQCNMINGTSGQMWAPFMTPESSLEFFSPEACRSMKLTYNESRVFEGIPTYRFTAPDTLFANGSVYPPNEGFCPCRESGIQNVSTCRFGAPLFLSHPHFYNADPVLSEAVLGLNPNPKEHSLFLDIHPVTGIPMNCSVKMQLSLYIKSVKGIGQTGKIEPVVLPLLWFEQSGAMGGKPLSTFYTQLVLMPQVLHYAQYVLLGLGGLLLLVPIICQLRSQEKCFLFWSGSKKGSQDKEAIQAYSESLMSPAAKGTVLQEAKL
GASC-1 inh: human JMJD2C demethylase inhibition; GST-JMJD2C(1-420) H3K9me3 demethylation, DELFIA europium; inhibition, % at 2.35 µM; actives 0.069% (n = 330,000); AID 2099;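 active means more than half of a compound's replicate wells show inhibition beyond 50%, single wells judged on their own value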;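 further: signal counts dimethyl H3K9 product captured on neutravidin plate; 0% = median of DMSO wells and 100% = 0.3 times that DMSO median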
SR-BI DiI-HDL act: activators of SR-BI mediated HDL lipid uptake | actives 0.096% (n = 320,000) | AID 504775 | CHO ldlA[mSR-BI] cells, DiI-HDL uptake fluorescence, 3 h; 100 = double the neutral-control signal | activation, % at 12.5 µM;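 active means mean replicate activation of at least 60% and every replicate at or above 60%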;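 further: 0% = median plate neutral-control signal and 100% = twice that signal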
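Material: SR-BI-overexpressing, LDLR-lacking CHO cells; schedule: compound exposure 3 h, 37 °C; reagent: DiI-labelled HDL at 10 µg/mL final; technique: bottom-read fluorescence, 550/595 nm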
FXN GAA850 act: frataxin GAA850 promoter activation. HEK293 lucGAA850 FXN promoter luciferase reporter, 24 h; percent of 10 µM SAHA response. activation, % at 6 µM. actives 0.56% (n = 360,000);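 active means activation above the average of all compounds screened plus 3 SD, cutoff fixed separately per campaign, cut at about 7.5% in these data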;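 further: 0% = DMSO wells and 100% = 10 µM SAHA wells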
AHR act: activators of human aryl hydrocarbon receptor; P35869; AHR-responsive luciferase reporter cells, luminescence; activation, % at 5 µM; actives 2.5% (n = 320,000); in the data active means activation above about 47%;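 further: 0% = vehicle wells and 100% = reference agonist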
AHR act confirm: confirmation of human aryl hydrocarbon receptor activators. human cells, AHR-responsive luciferase reporter, luminescence. activation, % at 9 µM. actives 87% (n = 2,300). shares compounds with AHR act; in the data active means activation above about 49%;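 further: HepG2 hepatoma cells carrying a DRE-driven firefly luciferase reporter; 0% = vehicle wells and 100% = reference agonist wells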
PXR act counter: PXR activation, counter-screen for AHR activators; shares compounds with AHR act; cell-based PXR reporter, luciferase luminescence; activation, % at 11.6 µM; actives 88% (n = 2,300); in the data active means activation above about 11%;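 further: human hepatoma DPX-2 cells expressing full-length human PXR; 0% = DMSO and 100% = reference agonist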
* hit, by the source's call; . = no result given. An excerpt weighted towards active compounds, which were near 3.7% of everything screened.

SMILES	SR-BI HDL uptake	GASC-1 inh	SR-BI DiI-HDL act	FXN GAA850 act	AHR act	AHR act confirm	PXR act counter
Cn1cc(C(=O)N/N=C/C(Br)=C/c2ccccc2)ccc1=O	26	-6	-26	6	116*	143*	11*
CC(C)COc1cccc(C(=O)Nc2ccc(S(=O)(=O)N3CCOCC3)cc2)c1	48	1	-48	-3	1	.	.
CC[C@]12c3[nH]c4ccccc4c3CCN1C(=O)C(CC(=O)NCCc1ccccn1)C[C@@H]2C(=O)N1CCN(C(=O)c2ccco2)CC1 (stereo not given in full)	-3	-5	3	0	2	.	.
CN1CCN(c2nc(-c3ccc(Br)cc3)nnc2-c2ccccc2)CC1	33	-1	-33	2	132*	90*	49*
Cn1nc(-c2ccc(Cl)cc2)c2cc(C(=O)N3CCN(c4ccccc4)CC3)sc21	22	21	-22	1	101*	74*	34*
COc1ccc(C2CC(c3cccc(C)c3)n3ncnc3N2)cc1 (stereo not given)	-6	-6	6	1	0	.	.
COc1ccc2nc(C)cc(N/N=C/c3ccc(F)cc3)c2c1	15	-6	-15	-14	80*	69*	.
CC(=O)c1c(C)nc(-c2ccc(Cl)cc2)nc1N=CN(C)C	48	0	-48	7	90*	98*	35*
COc1ccccc1NC(=O)c1cc(=O)[nH]c2ccccc12	20	-5	-20	-2	80*	92*	16*
Cc1cccc(CCNS(=O)(=O)c2ccc3c(c2)CCN3C(=O)CCC(=O)O)c1	-3	1	3	2	0	.	.
CC1CC(OC(=O)C2CCN(S(=O)(=O)c3ccc(F)cc3)CC2)C(=O)O1 (stereo not given)	-6	.	6	-1	.	.	.
C/C(=N\NC(=O)c1ccc(C(=O)N/N=C(\C)c2ccco2)o1)c1ccco1	5	-10	-5	1	108*	18	4
COc1ccc(C(C)=O)cc1COC(=O)CCCN1C(=O)c2ccccc2C1=O	2	3	-2	-1	0	.	.
COc1ccc(C#Cc2c(C=O)n(C)c3ccccc23)cc1	14	2	-14	2	73*	.	.
Cc1cc(N/N=C/c2ccccc2Br)nc2ccccc12	2	-3	-2	6	52*	.	.
Oc1ccccc1-c1cc(-c2ccccc2)n[nH]1	33	-9	-33	5	98*	88*	13*
CC1(C(=O)NCc2cccc(Cl)c2)Cc2c(-c3cccc(C(N)=O)c3)ccnc2O1 (stereo not given)	.	.	.	-3	.	.	.
CC1CCCCC12NC(=O)N(CC(=O)Nc1ccccc1F)C2=O (stereo not given)	-11	.	11	0	.	.	.
COc1ccc(Nc2nc(-c3ccc(OC)cc3)cs2)cc1	41	34	-41	5	-3	.	.
O=C(COc1ccc([N+](=O)[O-])cc1)Nc1ccc(C(=O)NCc2cccnc2)cc1	33	-8	-33	-2	6	.	.
Clc1cccc(-c2nc(-c3ccccn3)no2)c1	1	-89	-1	-4	104*	41	-2
CC1CC(C)CN(C(=S)Nc2ccc(OC(F)F)cc2)C1 (stereo not given)	10	-2	-10	3	83*	64*	118*
Cc1sc(NC(=O)c2ccco2)nc1-c1ccc2c(c1)CC(C)N2C(=O)C1CC1 (stereo not given)	79*	-5	-79	-9	-10	.	.
C/C(=N/NC(=O)Nc1ccccc1)c1ccc(C)cc1	4	-1	-4	1	105*	76*	20*
CCOc1ccc(NC(=O)c2csc3c2CCCC3)cc1	.	5	.	5	146*	110*	45*
SMILES	SR-BI HDL uptake	GASC-1 inh	SR-BI DiI-HDL act	FXN GAA850 act	AHR act	AHR act confirm	PXR act counter
Cc1nc(SCC(=O)N(C)Cc2ccco2)c2c(C)c(C)sc2n1	17	2	-17	4	92*	55*	182*
CCN(c1ccccc1)S(=O)(=O)c1ccc(C(=O)N(C)Cc2cccs2)cc1	-11	3	11	0	0	.	.
O=C(N/N=C/c1c[nH]c2ccccc12)c1ccncc1	-12	-34	12	-1	26	.	.
CC(C)(C)OC(=O)C[C@H]1C/C=C\C[C@H](CC(=O)N(CCO)Cc2ccccc2)C(=O)NC[C@H](c2ccccc2)OC1=O	-9	-5	9	-2	-1	.	.
COc1cc2sc3ccc(-c4ccc(CN5CCOCC5)cc4)cc3c(=O)c2cc1OC	71*	27	-71	1	52*	.	.
CCN(CC)C(=S)Oc1ccc(Cl)cc1Cl	19	-12	-19	0	2	.	.
Clc1ccc2[nH]c3c(NCCN4CCOCC4)ncnc3c2c1	-5	-3	5	2	80*	93*	51*
O=C(Nc1nc2ccccc2s1)c1ccccc1	26	-2	-26	1	27	.	.
O=C1[C@H]2[C@@H](c3ccc(Cl)cc3)N3C(=O)N(c4cccc(F)c4)C(=O)[C@@]3(Cc3ccc(Cl)cc3)[C@H]2C(=O)N1C1CCCCC1	-27	-6	27	0	2	.	.
CCN(CC)CCCNc1cc(C)c(C#N)c2nc3ccccc3n12	.	.	.	1	.	.	.
CC(=O)NCCNc1nc2c(-c3ccccc3)nnn2c2ccccc12	27	-2	-27	5	88*	113*	19*
O=c1[nH]c2ccccc2nc1-c1ccccc1	-6	-18	6	5	101*	84*	11*
O=C(Nc1ccc(F)cc1)c1ccc2nc[nH]c2c1	-7	6	7	4	147*	136*	14*
Cc1ccc(C)c(/C=C/C(=O)c2ccccc(=O)c2O)c1	-18	18	18	4	4	.	.
Cc1ccc(NC(=O)c2ccc(Cl)c(NC(=O)c3cccs3)c2)cc1	53	-1	-53	5	131*	73*	41*
COc1ccc(/C=C/C(=O)Nc2cc(C(F)(F)F)ccc2Cl)cc1OC	68	-5	-68	-5	-5	.	.
CCOc1ccccc1NC(=O)c1cnc2n(c1=O)CCS2	44	-5	-44	2	88*	65*	55*
O=C(Nc1cccc(C(=O)Nc2ccc(Br)cc2)c1)c1ccccc1	54	2	-54	2	89*	33	22*
COc1ccc2nc(NNC(=O)C3COc4ccccc4O3)sc2c1 (stereo not given)	-37	4	37	0	117*	76*	30*
O=C(N[C@@H]1CCC(=O)N(CC[C@H](Sc2ccccc2)c2ccccc2)CC1)OCc1ccccc1	46	-7	-46	0	-2	.	.
O=C(NCCc1ccccc1)c1ccc2c(c1)S(=O)(=O)c1ccccc1C2=O	28	3	-28	0	3	.	.
CC(=O)c1cc(F)ccc1OCC(=O)Nc1ccc2c(c1)OCO2	40	0	-40	4	94*	105*	29*
Cc1ccc(-n2nc3c(=O)n(CCCC(=O)NCc4ccccc4Cl)nc(C)c3c2C)cc1	13	2	-13	-1	0	.	.
